{"data": "Assay results collected from several papers", "EGFR del752-759": "Epidermal growth factor receptor (EGFR, Homo sapiens, UniProt P00533, del752-759)", "EGFR G719C": "Epidermal growth factor receptor (EGFR, Homo sapiens, UniProt P00533, G719C)", "EGFR L858R": "Epidermal growth factor receptor (EGFR, Homo sapiens, UniProt P00533, L858R)", "EGFR G719S": "Epidermal growth factor receptor (EGFR, Homo sapiens, UniProt P00533, G719S)", "EGFR L861Q": "Epidermal growth factor receptor (EGFR, Homo sapiens, UniProt P00533, L861Q)", "EGFR L858R/T790M": "Epidermal growth factor receptor (EGFR, Homo sapiens, UniProt P00533, L858R/T790M)", "EGFR del747-752/P753S": "Epidermal growth factor receptor (EGFR, Homo sapiens, UniProt P00533, del747-752/P753S)", "note": "Compare with care: the assays were run in different laboratories."}
{"SMILES": "CNC(=O)[C@@H]1CC[C@@H](n2c(-c3ccc4cnccc4c3)nc3ccc(C(=O)NCc4cccc(C(N)=O)c4)cc32)C1", "target": "EGFR del752-759", "assay": "binding, competition with immobilised ligand", "conditions": "1 µM", "remaining binding [%]": 91}
{"SMILES": "CCN1CCN(Cc2ccc(C(=O)Nc3ccc(C)c(Oc4ccc5c(c4)CC(=O)N5)c3)cc2C(F)(F)F)CC1", "target": "EGFR G719C", "assay": "binding, competition with immobilised ligand", "conditions": "1 µM", "remaining binding [%]": 100}
{"SMILES": "CC1CCCN1c1nccc(-c2cnn3ncccc23)n1 (centres unmarked)", "target": "Epidermal growth factor receptor (EGFR, Homo sapiens, UniProt P00533, T790M)", "assay": "binding", "conditions": "1 µM", "remaining binding [%]": 100}
{"SMILES": "c1ccc(N2CCN(Cc3nc4ccccc4[nH]3)CC2)nc1", "target": "EGFR L858R", "assay": "cell-free assay, competition with immobilised ligand", "conditions": "1 µM", "remaining binding [%]": 100}
{"SMILES": "c1cnn2ncc(-c3ccnc(N4CCC45COC5)n3)c2c1", "target": "EGFR del752-759", "assay": "binding", "conditions": "1 µM", "remaining binding [%]": 67}
{"SMILES": "Nc1cnc(N2CCc3cc(S(=O)(=O)Nc4c(F)cc(Cl)cc4F)cc(N4CCCC4=O)c32)nc1", "target": "EGFR G719S", "assay": "cell-free assay, competition with immobilised ligand", "conditions": "1 µM", "remaining binding [%]": 75}
{"SMILES": "Nc1ncc2c(n1)-c1c([nH]c3ccc(C#CC4CC4)cc13)CCCC2", "target": "Epidermal growth factor receptor (EGFR, Homo sapiens, UniProt P00533, del746-750)", "assay": "binding, competition with immobilised ligand", "conditions": "1 µM", "remaining binding [%]": 72}
{"SMILES": "Cc1cnc(Nc2ccc(C(=O)N3CCC(N4CCCC4)CC3)cc2)nc1-c1cc2ccccc2s1", "target": "EGFR del752-759", "assay": "binding, competition with immobilised ligand", "conditions": "1 µM", "remaining binding [%]": 84}
{"SMILES": "COc1cc(-c2cn(C3CCc4c(F)cccc4N(CC(F)(F)F)C3=O)nn2)ccc1-n1cnc(C)c1 (centres unmarked)", "target": "EGFR L858R", "assay": "cell-free assay, competition with immobilised ligand", "conditions": "1 µM", "remaining binding [%]": 100}
{"SMILES": "Cc1cnn2ncc(-c3ccnc(N(C)C)n3)c2c1", "target": "EGFR L861Q", "assay": "binding", "conditions": "1 µM", "remaining binding [%]": 70}
{"SMILES": "Cn1nc(C(F)(F)F)cc1-c1cnc(N2CCc3cc(S(=O)(=O)Nc4c(F)cc(Cl)cc4F)cc(N4CCCC4=O)c32)nc1", "target": "EGFR del752-759", "assay": "cell-free assay, competition with immobilised ligand", "conditions": "1 µM", "remaining binding [%]": 100}
{"SMILES": "C[C@@H]1CCN(c2nccc(-c3cnn4ncccc34)n2)C1", "target": "EGFR L858R", "assay": "binding", "conditions": "1 µM", "remaining binding [%]": 93}
{"SMILES": "O=C(Nc1c[nH]nc1C(=O)NC1CCNCC1)c1cc(F)cc(F)c1", "target": "EGFR L858R/T790M", "assay": "binding, competition with immobilised ligand", "conditions": "1 µM", "remaining binding [%]": 100}
{"SMILES": "COc1cnc(Nc2cccc(S(N)(=O)=O)c2)nc1N1CCN(c2ccccc2)CC1", "target": "EGFR G719C", "assay": "binding, competition with immobilised ligand", "conditions": "1 µM", "remaining binding [%]": 100}
{"SMILES": "O=C(NCCCN1CCOCC1)c1ccc(Nc2ncc(Cl)c(-c3ccc(Cl)s3)n2)cc1", "target": "EGFR del747-752/P753S", "assay": "binding, competition with immobilised ligand", "conditions": "1 µM", "remaining binding [%]": 98}
{"SMILES": "CCS(=O)(=O)c1cc2cc(C[C@@](O)(CC(C)(C)c3ccc(F)cc3C(N)=O)C(F)(F)F)[nH]c2cn1", "target": "Epidermal growth factor receptor (EGFR, Homo sapiens, UniProt P00533, del747-750/T751S)", "assay": "cell-free assay, competition with immobilised ligand", "conditions": "1 µM", "remaining binding [%]": 93}
{"SMILES": "O=C(c1ccc(Nc2ncc(Cl)c(-c3cc4ccccc4s3)n2)cc1)N1CCC(N2CCCC2)CC1", "target": "Epidermal growth factor receptor (EGFR, Homo sapiens, UniProt P00533)", "assay": "binding, competition with immobilised ligand", "conditions": "1 µM", "remaining binding [%]": 90}
{"SMILES": "CN(c1nccc(-c2cnn3ncccc23)n1)C1CC1", "target": "EGFR del752-759", "assay": "binding", "conditions": "1 µM", "remaining binding [%]": 100}
{"SMILES": "C[C@H](c1ccnc(Nc2nc3ccc(-c4cc(N(C)C)ncn4)cc3[nH]2)c1)N1CCN(C(=O)CC(F)(F)F)CC1", "target": "EGFR del747-752/P753S", "assay": "cell-free assay, competition with immobilised ligand", "conditions": "0.1 µM", "remaining binding [%]": 69}
{"SMILES": "CN(C)c1ncc(F)c(-c2cnn3ncccc23)n1", "target": "EGFR L858R/T790M", "assay": "binding", "conditions": "1 µM", "remaining binding [%]": 74}
{"SMILES": "O=C(c1ccc(Nc2nccc(-c3cc4ccccc4s3)n2)cc1)N1CCC(N2CCCC2)CC1", "target": "EGFR G719S", "assay": "binding, competition with immobilised ligand", "conditions": "1 µM", "remaining binding [%]": 94}
{"SMILES": "CN(C)c1nccc(-c2cnc3ncccn23)n1", "target": "EGFR L861Q", "assay": "binding", "conditions": "1 µM", "remaining binding [%]": 90}
{"SMILES": "C[C@@]1(Cc2ccc(C#N)cc2)C(=O)N(c2cc(Cl)cc(Cl)c2)c2ncc(C(=O)NC3(c4nc(C5CCC5)no4)CC3)n21", "target": "EGFR del747-752/P753S", "assay": "cell-free assay, competition with immobilised ligand", "conditions": "1 µM", "remaining binding [%]": 58}
